The text below walks through data of ChEMBL document CHEMBL4368912, “Discovery and Development of N-[4-(1-Cyclobutylpiperidin-4-yloxy)phenyl]-2-(morpholin-4-yl)acetamide Dihydrochloride (SUVN-G3031): A Novel, Potent, Selective, and Orally Active Histamine H3 Receptor Inverse Agonist with Robust Wake-Promoting Activity” (J Med Chem, 2019).

Series [1] in a line: Mutagenicity in Salmonella typhimurium TA1535 in absence of metabolic activation by Ames test. The class given is toxicity. To be noted: salmonella enterica subsp. enterica serovar typhimurium. Background: In the Ames test, an excess of revertant colonies over the control signals mutagenicity.
Series [2] is described as follows: Toxicity in Wistar rat assessed as effect on latency to fall at 30 to 100 mg/kg, po by rotarod test. The class given is organism-based. As to conditions: in vivo; call rule not given here. Summed up:
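Motor coordination was assessed on the rotarod as latency to fall after oral doses of 30 and 100 mg/kg.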

Series [3] concerns Rattus norvegicus. Kind of series: In vivo receptor occupancy at histamine 3 receptor in po dosed Wistar rat frontal cortex after 1 to 24 hrs by LC-MS/MS analysis. The series is classed as functional.
The nature of series [4]: Volume of distribution in Beagle dog at 1 mg/kg, iv by LC-MS/MS analysis. To be noted: in vivo. The series is classed as ADME, organism-based, Canis lupus familiaris.
Series [5] addresses Voltage-gated inwardly rectifying potassium channel KCNH2 (Homo sapiens, UniProt Q12809). The series is described as follows: Inhibition of human ERG expressed in HEK293 cells by whole-cell patch clamp assay. The class given is cell-based. (In general: Patch clamp records ionic current or voltage across a cell membrane.)
Series [6] deals with T1, Cytochrome P450 2C8 (Homo sapiens, UniProt P10632).
T1 sequence (P10632 whole entry): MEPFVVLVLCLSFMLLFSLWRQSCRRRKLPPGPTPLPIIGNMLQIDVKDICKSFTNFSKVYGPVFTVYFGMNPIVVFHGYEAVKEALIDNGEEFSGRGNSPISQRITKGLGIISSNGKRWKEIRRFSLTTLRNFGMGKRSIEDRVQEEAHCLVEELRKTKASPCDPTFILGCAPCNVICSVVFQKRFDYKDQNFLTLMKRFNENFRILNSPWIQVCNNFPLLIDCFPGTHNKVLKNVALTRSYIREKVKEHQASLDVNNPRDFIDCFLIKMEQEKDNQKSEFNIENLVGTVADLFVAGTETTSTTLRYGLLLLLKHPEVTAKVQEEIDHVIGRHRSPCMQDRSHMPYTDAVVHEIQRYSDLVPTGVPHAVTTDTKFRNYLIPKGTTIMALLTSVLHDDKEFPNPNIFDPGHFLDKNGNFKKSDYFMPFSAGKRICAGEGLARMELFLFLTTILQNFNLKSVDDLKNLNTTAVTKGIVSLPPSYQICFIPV
The series is described as follows: Inhibition of CYP2C8 (unknown origin). The class given is ADME.

Series [7] in a line: Respiratory toxicity in Wistar rat up to 90 mg/kg, po. As to conditions: in vivo. The class given is organism-based. Summed up: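 Respiratory safety was evaluated in rats given single oral doses of 10, 30 and 90 mg/kg.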
Series [8] is described as follows: Toxicity in dog assessed as effect on body weight at 10 to 25 mg/kg, po. The series is classed as organism-based, Canis lupus familiaris. To be noted: in vivo. Summed up: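 Male dogs received oral doses of 10, 18 and 25 mg/kg. Body weight, body temperature, blood pressure, heart rate and ECG were monitored.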

Molecules are shown by their SMILES.

Sequence of Voltage-gated inwardly rectifying potassium channel KCNH2 (Q12809 whole entry): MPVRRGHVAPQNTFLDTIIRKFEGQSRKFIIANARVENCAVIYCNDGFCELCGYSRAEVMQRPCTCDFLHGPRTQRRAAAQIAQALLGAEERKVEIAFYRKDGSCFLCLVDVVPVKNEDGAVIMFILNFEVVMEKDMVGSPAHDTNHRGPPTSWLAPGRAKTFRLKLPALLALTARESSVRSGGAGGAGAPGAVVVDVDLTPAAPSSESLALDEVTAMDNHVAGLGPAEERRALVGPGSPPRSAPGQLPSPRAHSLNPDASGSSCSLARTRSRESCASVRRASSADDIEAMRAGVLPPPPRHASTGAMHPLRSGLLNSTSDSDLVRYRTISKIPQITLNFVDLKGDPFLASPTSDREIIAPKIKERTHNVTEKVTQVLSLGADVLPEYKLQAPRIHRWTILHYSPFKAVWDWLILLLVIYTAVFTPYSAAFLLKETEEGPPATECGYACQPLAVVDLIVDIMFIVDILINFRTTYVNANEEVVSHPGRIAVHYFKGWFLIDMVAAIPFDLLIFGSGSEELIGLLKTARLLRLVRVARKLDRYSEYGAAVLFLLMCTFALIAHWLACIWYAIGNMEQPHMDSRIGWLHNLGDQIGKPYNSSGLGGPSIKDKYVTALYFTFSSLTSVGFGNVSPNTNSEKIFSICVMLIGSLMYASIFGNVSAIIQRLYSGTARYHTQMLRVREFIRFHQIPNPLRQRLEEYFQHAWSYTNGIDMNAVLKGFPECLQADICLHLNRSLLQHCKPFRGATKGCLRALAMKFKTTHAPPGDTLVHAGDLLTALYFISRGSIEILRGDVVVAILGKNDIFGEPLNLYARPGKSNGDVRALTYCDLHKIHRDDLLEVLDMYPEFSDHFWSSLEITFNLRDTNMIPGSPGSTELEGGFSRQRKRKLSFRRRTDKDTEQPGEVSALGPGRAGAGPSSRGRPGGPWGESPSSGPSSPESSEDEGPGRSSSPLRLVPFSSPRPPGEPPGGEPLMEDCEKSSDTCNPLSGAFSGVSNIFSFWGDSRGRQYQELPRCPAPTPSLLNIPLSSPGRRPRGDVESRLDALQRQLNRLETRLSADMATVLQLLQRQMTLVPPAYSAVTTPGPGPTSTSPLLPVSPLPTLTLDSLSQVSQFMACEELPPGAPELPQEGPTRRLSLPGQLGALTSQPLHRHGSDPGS

Turning to `Cl.Cl.O=C(CN1CCOCC1)Nc1ccc(OC2CCN(C3CCC3)CC2)cc1`, the Activity entry in series [1], in series [2], in series [7] and in series [8] was “Non-Toxic” each time. Further, the 50% effect level in series [3] (ED50) was put at a dose of 0.24 mg/kg. This compound also returned an ED80 in series [3] of 3.05 mg/kg. Further, the Occ result in series [3] is “Dose-dependent effect”. Moreover, the distribution volume (Vd) (usually a proportionality between amount in the body and measured concentration, not a real space) in series [4] amounted to 5.2 L/kg. The IC50 (usually the concentration that gives 50% inhibition) was greater than 10 µM in series [5] and greater than 45 µM in series [6].
